Experiment [1] deals with MCF7. Nature of the experiment: Antiproliferative activity against human MCF7 cells after 48 hrs by MTT assay. It is filed as functional, cell-based. Conditions: MCF7, 48 h. In a few lines: (§1)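 Cells diluted to 2×10^4 cells mL⁻¹ in complete medium, plated and held 24 h at 37 °C, 5% CO₂ before dosing at pre-set concentrations. After 48 h exposure, MTT (2.5 mg mL⁻¹ in PBS) added for 4 h, then SDS–isobutyl alcohol–HCl extraction solution overnight at 37 °C. Absorbance read at 570 nm. Three replicate wells per concentration, each assay run at least three times.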
In general terms: Tetrazolium assays rely on reduction of a dye to a coloured formazan, in cell work by metabolically active cells.

The test system of another experiment is A549. The experiment can be described thus: Antiproliferative activity against human A549 cells after 48 hrs by MTT assay. The following applies: A549, 48 h. Format: functional, cell-based. In a few lines:
as §1

Experiment [2] in a line: Inhibition of bovine brain tubulin polymerization preincubated for 10 mins measured after 20 mins. Further details: species or system Bos taurus. In a few lines: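 Tubulin purified from bovine brain, used at 10 µM in glutamate buffer and preincubated with varying compound concentrations at 30 °C, then cooled to 0 °C. GTP added and mixtures warmed to 30 °C in a recording spectrophotometer, with assembly followed turbidimetrically.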

For experiment [3], the system named is MCF7. Nature of the experiment: Induction of cell cycle arrest in human MCF7 cells assessed as accumulation at G0/G1 phase at 5 ug/ml after 24 hrs by flow cytometric analysis (reference value: 66%). Format: functional. For orientation: A flow cytometer gives signals particle by particle.
Experiment [4] deals with MCF7. The experiment can be described thus: Induction of cell cycle arrest in human MCF7 cells assessed as accumulation at S phase at 5 ug/ml after 24 hrs by flow cytometric analysis (reference value: 12%). Format: functional.
In experiment [5] the test system is MCF7. Nature of the experiment: Induction of cell cycle arrest in human MCF7 cells assessed as accumulation at G2/M phase at 5 ug/ml after 24 hrs by flow cytometric analysis (reference value: 18%). It is filed as functional.

Values after ≈ are worked out from the molar mass of the structure shown.

The IC50 is the concentration needed to halve the response being measured. Low values mean higher potency, high ones lower potency. As to `O=C(/C=C/c1ccccc1)Nc1nnc(-c2ccccc2)s1`, the results for the IC50 (with MCF7 [1]; in the experiment with A549; in experiment [2]) were 1.47 µg/mL (≈ 4.78 µM), 1.75 µg/mL (≈ 5.69 µM) and 5.68 µg/mL (≈ 18.5 µM), respectively.
Turning to `O=C(/C=C/c1ccc(F)cc1)Nc1nnc(-c2ccccc2)s1`, the IC50 came out at 1.45 µg/mL (≈ 4.46 µM) in the experiment on MCF7 [1], 1.82 µg/mL (≈ 5.59 µM) with A549 and 5.87 µg/mL (≈ 18 µM) in experiment [2].
Take `O=C(/C=C/c1ccc(C(F)(F)F)cc1)Nc1nnc(-c2ccccc2)s1`: the IC50 came to 1.52 µg/mL (≈ 4.05 µM) in the experiment with MCF7 [1], 1.78 µg/mL (≈ 4.74 µM) in the experiment on A549 and 5.52 µg/mL (≈ 14.7 µM) in experiment [2].
Taken in the same sequence, the figures for `Cc1ccc(/C=C/C(=O)Nc2nnc(-c3ccccc3)s2)cc1` were 1.23 µg/mL (≈ 3.83 µM), 1.58 µg/mL (≈ 4.92 µM) and 4.49 µg/mL (≈ 14 µM).
As to `COc1ccc(/C=C/C(=O)Nc2nnc(-c3ccccc3)s2)cc1`, the IC50 came out at 0.83 µg/mL (≈ 2.46 µM) in the experiment on MCF7 [1], 0.76 µg/mL (≈ 2.25 µM) in the experiment with A549 and 3.02 µg/mL (≈ 8.95 µM) in experiment [2].
Taken in the same sequence, the figures for `O=C(/C=C/c1ccccc1)Nc1nnc(-c2ccc(Cl)cc2)s1` were 1.42 µg/mL (≈ 4.15 µM), 2.02 µg/mL (≈ 5.91 µM) and 6.56 µg/mL (≈ 19.2 µM).
Taken in the same sequence, the figures for `O=C(/C=C/c1ccc(F)cc1)Nc1nnc(-c2ccc(Cl)cc2)s1` were 1.58 µg/mL (≈ 4.39 µM), 2.06 µg/mL (≈ 5.73 µM) and 7.08 µg/mL (≈ 19.7 µM).
Turning to `O=C(/C=C/c1ccc(C(F)(F)F)cc1)Nc1nnc(-c2ccc(Cl)cc2)s1`, the IC50 in the experiment with MCF7 [1] amounted to 1.65 µg/mL (≈ 4.03 µM); in the experiment on A549 it was 3.09 µg/mL (≈ 7.54 µM); in experiment [2], 7.83 µg/mL (≈ 19.1 µM).
In the case of `Cc1ccc(/C=C/C(=O)Nc2nnc(-c3ccc(Cl)cc3)s2)cc1`, the results for the IC50 (in the experiment on MCF7 [1]; with A549; in experiment [2]) were 1.44 µg/mL (≈ 4.05 µM), 1.25 µg/mL (≈ 3.51 µM) and 4.79 µg/mL (≈ 13.5 µM), respectively.
Taken in the same sequence, the figures for `COc1ccc(/C=C/C(=O)Nc2nnc(-c3ccc(Cl)cc3)s2)cc1` were 0.91 µg/mL (≈ 2.45 µM), 1.38 µg/mL (≈ 3.71 µM) and 5.68 µg/mL (≈ 15.3 µM).
Taken in the same sequence, the figures for `O=C(/C=C/c1ccccc1)Nc1nnc(-c2ccc(Br)cc2)s1` were 1.5 µg/mL (≈ 3.88 µM), 2.18 µg/mL (≈ 5.64 µM) and 7.05 µg/mL (≈ 18.3 µM).
Taken in the same sequence, the figures for `O=C(/C=C/c1ccc(F)cc1)Nc1nnc(-c2ccc(Br)cc2)s1` were 1.49 µg/mL (≈ 3.69 µM), 2.83 µg/mL (≈ 7 µM) and 8.66 µg/mL (≈ 21.4 µM).
As for `O=C(/C=C/c1ccc(C(F)(F)F)cc1)Nc1nnc(-c2ccc(Br)cc2)s1`, the results for the IC50 (with MCF7 [1]; with A549; in experiment [2]) were 1.58 µg/mL (≈ 3.48 µM), 4.68 µg/mL (≈ 10.3 µM) and 10.6 µg/mL (≈ 23.3 µM), respectively.
Taken in the same sequence, the figures for `Cc1ccc(/C=C/C(=O)Nc2nnc(-c3ccc(Br)cc3)s2)cc1` were 1.32 µg/mL (≈ 3.3 µM), 1.51 µg/mL (≈ 3.77 µM) and 5.02 µg/mL (≈ 12.5 µM).
For the compound `COc1ccc(/C=C/C(=O)Nc2nnc(-c3ccc(Br)cc3)s2)cc1`, the IC50 in the experiment with MCF7 [1] was determined as 1.13 µg/mL (≈ 2.71 µM); in the experiment with A549 it was 1.04 µg/mL (≈ 2.5 µM); in experiment [2], 4.11 µg/mL (≈ 9.87 µM).
Taken in the same sequence, the figures for `Cc1ccc(-c2nnc(NC(=O)/C=C/c3ccccc3)s2)cc1` were 1.19 µg/mL (≈ 3.7 µM), 1.38 µg/mL (≈ 4.29 µM) and 4.83 µg/mL (≈ 15 µM).
Consider `Cc1ccc(-c2nnc(NC(=O)/C=C/c3ccc(F)cc3)s2)cc1`, for which the IC50 in the experiment with MCF7 [1] is 1.27 µg/mL (≈ 3.74 µM); in the experiment with A549, 1.23 µg/mL (≈ 3.62 µM); in experiment [2] it was 5.08 µg/mL (≈ 15 µM).
Taken in the same sequence, the figures for `Cc1ccc(-c2nnc(NC(=O)/C=C/c3ccc(C(F)(F)F)cc3)s2)cc1` were 1.1 µg/mL (≈ 2.82 µM), 1.61 µg/mL (≈ 4.13 µM) and 5.16 µg/mL (≈ 13.3 µM).
Consider `Cc1ccc(/C=C/C(=O)Nc2nnc(-c3ccc(C)cc3)s2)cc1`, for which the IC50 in the experiment with MCF7 [1] came to 0.61 µg/mL (≈ 1.82 µM); in the experiment with A549 it was 1.08 µg/mL (≈ 3.22 µM); in experiment [2], 4.15 µg/mL (≈ 12.4 µM).
Consider `COc1ccc(/C=C/C(=O)Nc2nnc(-c3ccc(C)cc3)s2)cc1`, for which the IC50 with MCF7 [1] stood at 0.35 µg/mL (≈ 0.996 µM); with A549, 0.66 µg/mL (≈ 1.88 µM); in experiment [2], 2.64 µg/mL (≈ 7.51 µM).
Taken in the same sequence, the figures for `COc1ccc(-c2nnc(NC(=O)/C=C/c3ccccc3)s2)cc1` were 0.78 µg/mL (≈ 2.31 µM), 0.68 µg/mL (≈ 2.02 µM) and 3.08 µg/mL (≈ 9.13 µM).
Taken in the same sequence, the figures for `COc1ccc(-c2nnc(NC(=O)/C=C/c3ccc(F)cc3)s2)cc1` were 0.85 µg/mL (≈ 2.39 µM), 0.75 µg/mL (≈ 2.11 µM) and 3.05 µg/mL (≈ 8.58 µM).
On to `COc1ccc(-c2nnc(NC(=O)/C=C/c3ccc(C(F)(F)F)cc3)s2)cc1`, for which the results for the IC50 (in the experiment with MCF7 [1]; in the experiment with A549; in experiment [2]) were 0.79 µg/mL (≈ 1.95 µM), 0.69 µg/mL (≈ 1.7 µM) and 3.17 µg/mL (≈ 7.82 µM), respectively.
Regarding `COc1ccc(-c2nnc(NC(=O)/C=C/c3ccc(C)cc3)s2)cc1`, the IC50 in the experiment on MCF7 [1] was 0.31 µg/mL (≈ 0.882 µM); in the experiment with A549 it was 0.58 µg/mL (≈ 1.65 µM); in experiment [2] it was 2.56 µg/mL (≈ 7.28 µM).
As to `COc1ccc(/C=C/C(=O)Nc2nnc(-c3ccc(OC)cc3)s2)cc1`, the IC50 in the experiment on MCF7 [1] is 0.28 µg/mL (≈ 0.762 µM); in the experiment with A549, 0.52 µg/mL (≈ 1.42 µM); in experiment [2], 1.16 µg/mL (≈ 3.16 µM). The Activity with MCF7 [3] worked out at 2%; in the experiment on MCF7 [4] it was 2%; in the experiment with MCF7 [5], 68%.
With `COc1cc2c(c(OC)c1OC)-c1ccc(OC)c(=O)cc1[C@@H](NC(C)=O)CC2` [COLCHICINE], the IC50 in the experiment on MCF7 [1] worked out at 0.53 µg/mL (≈ 1.33 µM); with A549 it was 0.75 µg/mL (≈ 1.88 µM). Besides, the Activity worked out at 2% in the experiment on MCF7 [3], 3% in the experiment with MCF7 [4] and 79% with MCF7 [5].
As for `COc1ccc(/C=C\c2cc(OC)c(OC)c(OC)c2)cc1O` [COMBRETASTATIN A4], the IC50 in the experiment on MCF7 [1] came to 0.41 µg/mL (≈ 1.3 µM); with A549, 0.55 µg/mL (≈ 1.74 µM); in experiment [2], 0.81 µg/mL (≈ 2.56 µM).

The record behind these values is ChEMBL document CHEMBL1932925, “Synthesis, biological evaluation, and molecular docking studies of cinnamic acyl 1,3,4-thiadiazole amide derivatives as novel antitubulin agents” (Bioorg Med Chem, 2012).
